Test results: ChEMBL document CHEMBL2311293, “Discovery of agonists of cannabinoid receptor 1 with restricted central nervous system penetration aimed for treatment of gastroesophageal reflux disease” (J Med Chem, 2013)
Converted amounts (≈) assume the structure as drawn.

What was measured:
Cannabinoid receptor 2 = Cannabinoid receptor 2 (Homo sapiens, UniProt P34972); assay: Displacement of [3H]-CP55,940 from human CB2 receptor expressed in Sf9 cell membranes by scintillation counting analysis
How it was run: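 Membranes from Sf9 cells expressing cloned hCB2 (baculovirus) in 50 mM Tris, 2.5 mM EDTA, 5 mM MgCl2, 0.5 mg/mL fatty-acid-free BSA, pH 7.4. 60 min at rt, GF/B filtration, scintillation counting. 10-point curves; IC50 mean of three independent experiments.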

[1] = Lipophilicity, log D of the compound; details: octanol/water
Cannabinoid receptor 1 [2] = target: T1, Cannabinoid receptor 1 (Homo sapiens, UniProt P21554); assay: Agonist activity at human CB1 receptor expressed in HEK293S cell membranes after 1 hr by GTPgamma[35S] binding assay
Cannabinoid receptor 1 [3] = target: T1, Cannabinoid receptor 1; assay: Agonist activity at human CB1 receptor expressed in HEK293S cell membranes after 1 hr by GTPgamma[35S] binding assay relative to WIN 55,212-2
How it was run: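 HEK293S membranes with cloned human CB1 (5 µg protein/well) in Hepes buffer pH 7.4, 100 mM NaCl, 5 mM MgCl2, 1 mM EDTA, 0.1% BSA, 15 µM GDP final. GTPγ[35S] added to start, 1 h at rt, filtered, counted. Basal from 8 wells; maximum from 8 wells with 10 µM reference agonist. Emax expressed as % of that reference. 10-point curves; mean of three experiments.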

Cannabinoid receptor 1 [4] = target: T1, Cannabinoid receptor 1; assay: Displacement of [3H]-CP55,940 from human CB1 receptor expressed in HEK293S cell membranes by scintillation counting analysis
Cytochrome P450 3A4 = Cytochrome P450 3A4 (Homo sapiens, UniProt P08684); assay: Inhibition of human recombinant CYP3A4 expressed in Escherichia coli cells; format: ADME
[5] = target: Voltage-gated inwardly rectifying potassium channel KCNH2 (Homo sapiens, UniProt Q12809); assay: Inhibition of human ERG expressed in CHO cells by patch clamp assay; format: cell-based
How it was run: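 Patch clamp (IonWorks) in CHO cells expressing hERG.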

[6] = Ratio of unbound fraction in brain to plasma in Sprague-Dawley rat; format: ADME, cell-free
How it was run: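 Steady-state total brain/plasma ratio in Sprague-Dawley rats after 4 h constant-rate i.v. infusion, corrected by unbound fraction in brain (rat brain slices) and in plasma (equilibrium dialysis).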

[7] = Ratio of drug level in brain to plasma in Sprague-Dawley rat; format: ADME, cell-free; details: for Kp: Sprague-Dawley, brain and plasma, read-out: BPR
How it was run: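 Total brain-to-plasma ratio from in vivo Sprague-Dawley rat samples, compound given as 4 h constant-rate i.v. infusion to steady state.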

[8] = Solubility of the compound in Hank's balanced saline solution at pH 7.4 after 24 hrs by HPLC analysis; format: physicochemical
How it was run: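 Compound in DMSO added to Hanks balanced saline solution pH 7.4, shaken 24 h.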

[9] = (§1) Apparent permeability from apical to basolateral side in human Caco2 cells at pH 7.4; format: ADME, cell-based; details: Caco-2, pH 7.4
How it was run: (§2)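 Caco-2 monolayers at pH 7.4, apparent permeability measured for apical-to-basolateral transport.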

Cytochrome P450 2C9 = Cytochrome P450 2C9 (Homo sapiens, UniProt P11712); assay: Inhibition of human recombinant CYP2C9 expressed in Escherichia coli cells; format: ADME
[10] = Clearance in Sprague-Dawley rat at 2 umol/kg, iv; format: ADME, organism-based; details: in vivo
How it was run: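 Sprague-Dawley rats given 2 µmol/kg i.v.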

[11] = Oral bioavailability in Sprague-Dawley rat at 10 umol/kg; format: ADME, organism-based; details: in vivo
How it was run: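 Sprague-Dawley rats given 10 µmol/kg p.o., with i.v. reference dose of 2 µmol/kg.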

Caco-2 = assay: as §1; format: ADME, cell-based; details: Caco-2, pH 7.4; how it was run: as §2
Canis familiaris [12] = assay: Inhibition of transient lower esophageal sphincter relaxations in dog at 2 umol/kg dosed intragastrically measured after 10 mins; format: functional; details: Canis lupus familiaris, po
Canis familiaris [13] = assay: Inhibition of transient lower esophageal sphincter relaxations in intragastrically dosed dog; format: functional, organism-based; details: Canis lupus familiaris
How it was run: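 Dogs with esophagostomy and water-perfused Dentsleeve manometry (gastric, LES, esophageal pressures). Dosed intragastrically 30 min before start; TLESRs counted over 45 min. TLESR: LES pressure falls >1 mmHg/s to <2 mmHg above gastric, lasting >1 s, no swallow within 2 s before. Each dog its own control against five prior control runs; mean ± S.E.M.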

Canis familiaris [14] = assay: Inhibition of transient lower esophageal sphincter relaxations in dog at 1 umol/kg dosed measured after 10 mins; format: functional; details: Canis lupus familiaris
[15] = Agonist activity at dog CB1 receptor expressed in HEK293S cell membranes after 1 hr by GTPgamma[35S] binding assay; set-up: species or system Canis lupus familiaris
How it was run: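 Dog CB1 stably expressed in HEK293S membranes, handled as for human CB1: Hepes buffer pH 7.4 with 100 mM NaCl, 5 mM MgCl2, 1 mM EDTA, 0.1% BSA, 15 µM GDP (final); 5 µg protein/well; GTPγ[35S] tracer; 1 h at rt; filtration and scintillation counting; 10-point curves; mean of three independent experiments.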

Cytochrome P450 2C9, sequence (P11712 whole entry): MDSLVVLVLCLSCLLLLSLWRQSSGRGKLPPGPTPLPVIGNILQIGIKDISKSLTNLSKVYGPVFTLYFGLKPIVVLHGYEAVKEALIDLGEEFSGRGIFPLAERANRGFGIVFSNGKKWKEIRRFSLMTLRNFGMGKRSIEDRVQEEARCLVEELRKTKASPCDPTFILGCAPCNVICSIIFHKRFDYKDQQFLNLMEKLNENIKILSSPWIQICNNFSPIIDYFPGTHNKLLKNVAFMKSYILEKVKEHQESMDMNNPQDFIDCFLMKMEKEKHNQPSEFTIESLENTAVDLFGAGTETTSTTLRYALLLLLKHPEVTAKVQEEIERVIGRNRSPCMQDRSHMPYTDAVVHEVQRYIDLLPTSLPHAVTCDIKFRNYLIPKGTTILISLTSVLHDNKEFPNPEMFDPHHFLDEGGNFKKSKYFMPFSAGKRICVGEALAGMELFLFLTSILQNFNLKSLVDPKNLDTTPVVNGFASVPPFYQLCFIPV
Cytochrome P450 3A4, sequence (P08684 whole entry): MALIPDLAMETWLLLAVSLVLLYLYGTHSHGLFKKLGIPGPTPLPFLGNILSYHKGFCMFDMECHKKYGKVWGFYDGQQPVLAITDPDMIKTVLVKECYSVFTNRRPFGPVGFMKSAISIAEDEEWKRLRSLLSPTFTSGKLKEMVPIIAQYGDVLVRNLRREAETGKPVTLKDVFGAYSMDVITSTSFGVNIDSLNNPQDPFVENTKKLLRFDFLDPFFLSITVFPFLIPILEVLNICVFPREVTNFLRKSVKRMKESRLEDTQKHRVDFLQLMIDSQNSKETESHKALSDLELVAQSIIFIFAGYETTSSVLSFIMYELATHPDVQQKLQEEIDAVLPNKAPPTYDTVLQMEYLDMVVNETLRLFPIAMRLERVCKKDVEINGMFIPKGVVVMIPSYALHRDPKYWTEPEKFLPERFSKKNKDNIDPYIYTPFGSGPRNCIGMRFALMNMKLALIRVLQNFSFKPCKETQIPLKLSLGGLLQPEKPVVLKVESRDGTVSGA
T1 sequence (P21554 whole entry): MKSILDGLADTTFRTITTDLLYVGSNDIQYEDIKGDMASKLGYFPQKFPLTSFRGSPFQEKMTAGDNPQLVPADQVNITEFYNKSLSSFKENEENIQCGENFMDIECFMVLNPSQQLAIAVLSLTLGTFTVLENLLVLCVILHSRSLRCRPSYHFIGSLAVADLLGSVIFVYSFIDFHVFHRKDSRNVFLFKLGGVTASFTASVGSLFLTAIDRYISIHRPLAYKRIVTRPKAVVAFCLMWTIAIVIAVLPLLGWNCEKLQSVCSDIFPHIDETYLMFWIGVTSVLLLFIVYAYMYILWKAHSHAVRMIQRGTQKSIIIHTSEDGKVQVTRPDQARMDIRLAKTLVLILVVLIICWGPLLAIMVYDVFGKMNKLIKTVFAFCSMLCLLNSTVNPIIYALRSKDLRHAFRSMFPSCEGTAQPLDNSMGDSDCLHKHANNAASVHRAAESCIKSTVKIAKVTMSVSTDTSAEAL
Cannabinoid receptor 2, sequence (P34972 whole entry): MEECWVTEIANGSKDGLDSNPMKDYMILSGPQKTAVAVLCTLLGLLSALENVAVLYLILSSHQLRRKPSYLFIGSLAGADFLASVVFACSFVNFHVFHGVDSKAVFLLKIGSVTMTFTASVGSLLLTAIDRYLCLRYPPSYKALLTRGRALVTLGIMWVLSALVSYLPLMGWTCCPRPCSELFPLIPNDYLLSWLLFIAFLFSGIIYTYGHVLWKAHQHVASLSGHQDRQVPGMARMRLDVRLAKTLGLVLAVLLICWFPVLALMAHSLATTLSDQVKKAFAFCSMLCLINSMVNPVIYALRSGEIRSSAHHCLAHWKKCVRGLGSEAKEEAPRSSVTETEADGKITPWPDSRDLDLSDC
Voltage-gated inwardly rectifying potassium channel KCNH2, sequence (Q12809 whole entry): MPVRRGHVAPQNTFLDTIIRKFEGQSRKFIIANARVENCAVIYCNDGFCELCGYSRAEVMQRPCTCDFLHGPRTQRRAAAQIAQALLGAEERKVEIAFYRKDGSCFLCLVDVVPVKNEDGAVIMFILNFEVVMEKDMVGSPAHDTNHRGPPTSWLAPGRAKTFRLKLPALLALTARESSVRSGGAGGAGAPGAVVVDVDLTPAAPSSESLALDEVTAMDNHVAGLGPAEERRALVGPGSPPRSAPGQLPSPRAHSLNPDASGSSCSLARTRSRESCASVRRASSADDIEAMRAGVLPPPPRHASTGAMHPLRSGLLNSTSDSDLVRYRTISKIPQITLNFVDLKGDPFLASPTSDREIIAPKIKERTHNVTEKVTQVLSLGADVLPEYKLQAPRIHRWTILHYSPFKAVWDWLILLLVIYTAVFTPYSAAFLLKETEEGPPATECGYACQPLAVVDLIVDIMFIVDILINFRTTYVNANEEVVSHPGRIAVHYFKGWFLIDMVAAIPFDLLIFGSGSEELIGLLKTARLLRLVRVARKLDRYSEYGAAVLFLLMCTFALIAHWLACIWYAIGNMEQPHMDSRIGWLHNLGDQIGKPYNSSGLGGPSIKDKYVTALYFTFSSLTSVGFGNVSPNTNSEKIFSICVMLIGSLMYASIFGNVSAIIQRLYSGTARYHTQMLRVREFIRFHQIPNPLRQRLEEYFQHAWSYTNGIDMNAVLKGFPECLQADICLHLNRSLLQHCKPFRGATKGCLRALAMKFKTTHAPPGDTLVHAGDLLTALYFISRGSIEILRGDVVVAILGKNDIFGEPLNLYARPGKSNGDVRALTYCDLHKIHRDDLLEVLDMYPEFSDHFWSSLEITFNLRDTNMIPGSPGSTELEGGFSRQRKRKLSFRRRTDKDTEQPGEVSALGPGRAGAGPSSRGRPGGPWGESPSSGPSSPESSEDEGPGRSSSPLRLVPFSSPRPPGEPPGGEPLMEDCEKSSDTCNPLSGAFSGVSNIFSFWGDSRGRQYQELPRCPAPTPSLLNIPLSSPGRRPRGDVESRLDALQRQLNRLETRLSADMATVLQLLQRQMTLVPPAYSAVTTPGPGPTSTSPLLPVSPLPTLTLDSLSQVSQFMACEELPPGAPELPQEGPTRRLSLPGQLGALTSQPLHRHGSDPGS

SMILES	IC50 (Cannabinoid receptor 2) [µM]	logD [1]	EC50 (Cannabinoid receptor 1 [2]) [µM]	Emax (Cannabinoid receptor 1 [3]) [%]	IC50 (Cannabinoid receptor 1 [4]) [µM]	further results
O=C(NCC1CCC1)c1nc(OCCOCCO)ccc1NC(=O)c1ccnc2ccccc12	1.2	4.1	0.014	130	10	
C[S+]([O-])Cc1ccc(C(=O)Nc2cccnc2C(=O)NCC2CCOCC2)c2ccccc12 (stereo not drawn)	2.5	2.8	0.087	110	0.049	IC50 (Cytochrome P450 3A4): > 20 µM; IC50 [5]: > 32 µM; BPR [6]: 0.01; Kp [7]: 0.018; solubility at 24 h [8]: 79 µM (≈ 36.8 µg/mL); Papp A→B [9]: 23 ×10⁻⁶ cm/s; IC50 (Cytochrome P450 2C9): 19 µM; clearance [10]: 14 mL/min/kg; bioavailability [11]: 31%
C[S+]([O-])Cc1ccc(C(=O)Nc2nccnc2C(=O)NCC2CCC2)c2ccccc12 (single isomer, unassigned) [listing 1 of 2 here]		2.7	0.032		0.037	BPR [6]: 0.011; Kp [7]: 0.02; Papp (Caco-2): 9 ×10⁻⁶ cm/s
O=C(NCC1CCCCC1)c1ncccc1NC(=O)c1cccc2ccccc12	0.11	8.1	0.024	110	0.01	
O=C(Nc1cccnc1C(=O)NCC1CCOCC1)c1cccc2c1OCCO2	5.7	3.8			1.2	
O=C(NCC1CCC1)c1ncccc1NC(=O)c1cccc2ccccc12	0.026		0.023	110	0.0061	
O=C(NCC1CCOCC1)c1ncccc1NC(=O)c1ccc(C(=O)O)c2ccccc12	> 10				> 10000	
C[S+]([O-])Cc1ccc(C(=O)Nc2nccnc2C(=O)NCC2CCC2)c2ccccc12 (single isomer, unassigned) [listing 2 of 2 here]				110		
O=C(NCC1CCCCC1)c1cnccc1NC(=O)c1cccc2ccccc12	9	6.1			1.4	
O=C(NCC1CCC1)c1ncccc1NC(=O)c1cccc2cnccc12	0.038	5.1			0.22	
O=C(NCC1CCC1)c1ncccc1NC(=O)c1ccc(Cn2ccnn2)c2ccccc12	0.065	5.3	0.0014	110	0.71	
O=C(NCC1CCC1)c1ncccc1NC(=O)c1ccc(Cn2cccn2)c2ccccc12	0.069	6.2	0.023	93	13	
O=C(NCC1CCCCC1)c1cccnc1NC(=O)c1cccc2ccccc12	> 10	4.7			> 10	
O=C(NCC1CCC1)c1ncccc1NC(=O)c1ccc(Cn2cccc2)c2ccccc12	0.34		0.17	82		
C[S+]([O-])Cc1ccc(C(=O)Nc2nccnc2C(=O)NCC2CCC2)c2ccccc12 (stereo in doubt; 18f) [listing 1 of 2 here]	0.3		0.12		0.047	IC50 (Cytochrome P450 3A4): > 20 µM; IC50 [5]: 17 µM; BPR [6]: 0.03; BPR ([7]; brain): 0.022; solubility at 24 h [8]: 87 µM (≈ 38 µg/mL); Papp (Caco-2): 20 ×10⁻⁶ cm/s; IC50 (Cytochrome P450 2C9): > 20 µM; clearance [10]: 26 mL/min/kg; bioavailability [11]: 52%
C[S+]([O-])Cc1ccc(C(=O)Nc2ccc(OCCOCCO)nc2C(=O)NCC2CCC2)c2ccccc12 (stereo not drawn)	0.5	3.2	0.0051	120	0.0072	IC50 (Cytochrome P450 3A4): 5.5 µM; BPR [6]: 0.023; inhibition in vivo at 2 µmol/kg (Canis familiaris [12]): 31.7%; inhibition (Canis familiaris [13]): Dose-dependent effect; Kp [7]: 0.02; inhibition in vivo at 1 µmol/kg (Canis familiaris [14]): 5.9%; Papp A→B [9]: 26 ×10⁻⁶ cm/s; IC50 (Cytochrome P450 2C9): 6.7 µM; EC50 [15]: 0.003 µM
O=C(NCC1CCCCC1)c1ccncc1NC(=O)c1cccc2ccccc12	> 8.9	5.5			3.6	
O=C(NCC1CCC1)c1nc(OCCO)ccc1NC(=O)c1ccnc2ccccc12	2.5	4	0.12	51	73	

SMILES	IC50 (Cannabinoid receptor 2) [µM]	logD [1]	EC50 (Cannabinoid receptor 1 [2]) [µM]	Emax (Cannabinoid receptor 1 [3]) [%]	IC50 (Cannabinoid receptor 1 [4]) [µM]	further results
O=C(NCC1CCOCC1)c1ncccc1NC(=O)c1cccc2ccccc12	0.26	5.1	0.081	110	0.031	Kp [7]: 3
CS(=O)(=O)Cc1ccc(C(=O)Nc2cccnc2C(=O)NCC2CCC2)c2ccccc12			0.26	77	240	
C[S+]([O-])Cc1ccc(C(=O)Nc2nccnc2C(=O)NCC2CCC2)c2ccccc12 (stereo in doubt; 18f) [listing 2 of 2 here]				120		
O=C(NCC1CCC1)c1ncccc1NC(=O)c1ccnc2ccccc12	0.082		0.079	94	0.028	
O=C(NCC1CCC1)c1ncccc1NC(=O)c1ccc(Cn2ccnc2)c2ccccc12	0.33		0.04	100		
C[S@+]([O-])Cc1ccc(C(=O)Nc2cccnc2C(=O)NCC2CCOCC2)c2ccccc12		2.9			0.6	Papp A→B [9]: 0.61 ×10⁻⁶ cm/s
O=C(NCC1CCCCC1)c1nccnc1NC(=O)c1cccc2ccccc12	1.4		0.48	120	0.091	
COc1ccc(NC(=O)c2ccc(Cn3ccnn3)c3ccccc23)c(C(=O)NCC2CCC2)n1		5.7	0.0013	54	0.00097	BPR [6]: 0.093; Kp [7]: 0.31; Papp A→B [9]: 0.96 ×10⁻⁶ cm/s
C[S@@+]([O-])Cc1ccc(C(=O)Nc2cccnc2C(=O)NCC2CCOCC2)c2ccccc12		2.9	0.031	100	0.021	BPR [6]: 0.03; Kp [7]: 0.031; Papp A→B [9]: 26 ×10⁻⁶ cm/s
O=C(NCC1CCOCC1)c1ncccc1NC(=O)c1cccc2nccnc12	> 10	2.5			> 9.9	
O=C(NCC1CCCCC1)c1cc(Cl)ccc1NC(=O)c1cccc2ccccc12	1.8	7.8	0.26	77	0.16	
COc1ccc(NC(=O)c2ccnc3ccccc23)c(C(=O)NCC2CCC2)n1	0.1	5.9	0.016	51	15	
COCc1ccc(C(=O)Nc2cccnc2C(=O)NCC2CCC2)c2ccccc12	0.019		0.0059	110		
C[S+]([O-])Cc1ccc(C(=O)Nc2cccnc2C(=O)NCC2CCC2)c2ccccc12 (stereo not drawn)		4.6	0.0059	110	7	
O=C(Nc1cccnc1C(=O)NCC1CCOCC1)c1ccc2ncsc2c1	> 10	3.5			> 6.7	
CN(C)Cc1ccc(C(=O)Nc2cccnc2C(=O)NCC2CCC2)c2ccccc12	0.19		0.18	100		
O=C(NCC1CCC1)c1ncccc1NC(=O)c1cccc2cccnc12	0.36	5.5			0.32	
